Source: PubChem BioAssay
A selection: hits, their analogues and other compounds. The true share with any hit is near 4.8%.
UCH37 DUB inh: inhibitors of human deubiquitinating enzyme UCH37 | Q9Y5K5 | purified proteasome/UCH37, Ub-AMC cleavage fluorescence | inhibition, % (concentration not given with the values) | hit rate 0.33% among 330,000 | AID 588478;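 active means mean inhibition over replicate wells above about 20%, limit read from the data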;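 further: 0% = compound-free wells with enzyme and 100% = wells lacking proteasome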
Target sequence (Q9Y5K5 whole entry, looked up): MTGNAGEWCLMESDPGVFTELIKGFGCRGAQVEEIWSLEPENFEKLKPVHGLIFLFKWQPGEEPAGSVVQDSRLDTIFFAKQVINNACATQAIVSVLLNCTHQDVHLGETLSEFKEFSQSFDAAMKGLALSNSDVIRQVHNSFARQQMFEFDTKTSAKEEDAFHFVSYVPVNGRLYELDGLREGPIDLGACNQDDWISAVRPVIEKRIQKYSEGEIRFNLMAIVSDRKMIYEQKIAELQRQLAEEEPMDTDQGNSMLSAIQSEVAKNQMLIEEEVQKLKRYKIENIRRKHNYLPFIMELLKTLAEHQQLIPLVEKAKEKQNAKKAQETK
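System: Proteasome-associated human UCH37 deubiquitinase; Input: 0.15 nM proteasome in added enzyme buffer; Also added: Ub-AMC substrate from 1 µM stock; Incubation: 30 min compound-proteasome preincubation then 25 min substrate reaction, room temperature; Detection: fluorescence, ex 355 nm, em 460 nm; Read-out: % inhibition of Ub-AMC cleavage fluorescence; Benchmarks: no-proteasome and no-compound wells.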
Calb FLC: C. albicans growth modulation with fluconazole | C. albicans CaCi-2 + fluconazole, Alamar Blue growth, 48 h | hit rate 0.57% among 300,000 | growth inhibition, % (no concentration beside the values) | AID 1979;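 active means growth inhibition above about 58% in most replicates, limit read from the data, passing the limit was not always enough; inconclusive means exactly half the replicates above a set limit; inactive means most replicates below a set limit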;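 further: all wells also contain fluconazole at 8 µg/ml as a sub-toxic cotreatment; 0% = median of DMSO wells and 100% = median of geldanamycin control wells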
ALR H2O2 inh: blocks human ALR sulfhydryl oxidase activity | P55789 | purified ALR, DTT oxidation, H2O2 HRP-luminol luminescence | inhibition, % (concentration not given with the values) | hit rate 3.8% among 290,000;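 active means mean replicate inhibition above about 79%, with every replicate also reaching it, limit read from the data; inconclusive means only one of the two criteria met; inactive means mean below limit and not every replicate reaching it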
Target sequence (P55789 whole entry, looked up): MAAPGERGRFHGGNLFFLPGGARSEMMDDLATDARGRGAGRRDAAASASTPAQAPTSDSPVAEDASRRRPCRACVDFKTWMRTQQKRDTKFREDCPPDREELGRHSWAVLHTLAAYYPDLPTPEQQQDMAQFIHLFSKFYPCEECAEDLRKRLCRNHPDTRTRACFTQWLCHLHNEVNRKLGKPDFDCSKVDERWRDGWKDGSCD
NLRP3 yeast inh: NALP3 inhibition in yeast | Yeast reconstituted NLRP3/ASC/caspase-1, beta-gal luminescence, 24 h | inhibition, % at 10 µM | hit rate 0.39% among 330,000 | AID 2825;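 active means inhibition of 50% or more; inactive means inhibition below 50%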;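 further: plate controls were induced DMSO wells for no effect and uninduced yeast grown without galactose for full effect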
ATG4B inhibitor: blocks human ATG4B protease cleavage of LC3 substrate; inhibition, % at 8.33 µM; hit rate 0.51% among 340,000; ATG4B cleavage of LC3-PLA2, NBD-HPC fluorescence, 1 h; in the data active means inhibition above about 40%
NALP1 yeast inh: inhibitors of NALP1 inflammasome in yeast | inhibition, % at 10 µM | AID 2071 | S. cerevisiae NALP1/ASC/caspase-1 growth, X-gal OD620, 72 h | hit rate 0.61% among 280,000; in the data active means inhibition mostly above about 24%, no sharp cut-off; inactive means mostly below about 32%
* = called active by the depositor; i = inactive; ? = inconclusive; . = no result shown.

SMILES	UCH37 DUB inh	Calb FLC	ALR H2O2 inh	NLRP3 yeast inh	ATG4B inhibitor	NALP1 yeast inh
CCn1cc(SCC(=O)N2CCc3ccccc32)c2ccccc21	-3	2	98*	27	7	30
Cc1ccc(C=NNC(=O)CN2CCN(Cc3ccccc3)CC2)o1	4	.	.	.	.	.
Cc1nc(NC(=O)c2ccccc2)sc1-c1csc(Nc2ccc(Cl)cc2Cl)n1	.	7	87*	6	.	3
Cc1ccc(N/N=C(\C#N)C(N)=S)c(C)c1	.	-3	.	.	7	44
Cc1nc(SCC(=O)N2CC(=O)Nc3ccccc32)nc(C)c1C	2	6	.	12	0	14
O=C(O)c1ccc(CN2C(=O)CSC2=S)cc1	5	98*	-16	-3	-1	-8
S=c1[nH]nc(-c2ccc3ccccc3n2)n1-c1ccc2c(c1)OCCO2	4	32	90*	8	-2	-18
COc1ccc(S(=O)(=O)Cc2ccc(C(=O)NCCCN(C)c3ccccc3)o2)cc1	5	6	99*	5	-8	6
O=C1/C(=C/c2cccc([N+](=O)[O-])c2)Oc2cc(O)ccc21	7	3	5	17	2	13
Cc1nnc2sc(SCc3cccc(Cl)c3)nn2c1=O	7	2	100*	29	2	3
O=C1C2CCCN2C(=O)N1CCCN1CCN(c2cccc(Cl)c2)CC1 (stereo not given)	2	13	37	12	0	31
CC(C)c1ccc(NC2CCCN(C(=O)CCc3cnn(C)c3)C2)cc1 (stereo not given)	-1	-15	98*	22	13	1
COc1ccc(C=NNC(=O)Nc2cccc3nsnc23)c(OC)c1	-15	.	.	.	.	.
CC(=O)C(=NNc1ccc(C)cc1)N1CCOCC1	10	.	.	.	.	.
CNc1nnc(-c2ccc(N(C)C)cc2)s1	i	.	100*	7	-2	-6
C=CCn1c(SCC(=O)Nc2ccc(O)cc2)nc2sc(C)c(C)c2c1=O	.	.	.	.	-3	.
Nc1ccc(N2CCCCCC2)cc1	.	.	99*	15	.	17
C/C(=N\Nc1ccc(F)cc1F)c1ccc(Br)s1	.	102*	-27	9	2	-9
O=C(Cc1ccc(Cl)cc1)NN=Cc1ccccc1	1	.	.	.	.	.
CC(C)(C)C1(c2ccccc2)NC(=O)N(CC(=O)N2CCOCC2)C1=O (stereo not given)	-1	-12	.	20	-3	.
c1ccc(-n2cnc3cc(NCc4ccncc4)ccc32)cc1	3	3	99*	21	-10	36
O=C(O)c1c2c(nc3ccccc13)/C(=C/c1ccc(O)cc1)CCC2	-10	5	100*	0	-4	-5
Cc1cc[n+](-c2nc([O-])sc2C=NNc2ccc([N+](=O)[O-])cc2)cc1	8	.	.	.	.	.
COc1cc(CNc2ccc3[nH]c(=O)[nH]c3c2)ccc1OCc1ccc(F)cc1	-4	2	89*	-4	-6	4
CC(=NNC(=O)C1CC1)c1ccccc1Br	6	.	.	.	.	.
SMILES	UCH37 DUB inh	Calb FLC	ALR H2O2 inh	NLRP3 yeast inh	ATG4B inhibitor	NALP1 yeast inh
CCCc1c(C(=O)NN=Cc2cccc(OCc3ccc(F)cc3)c2)nnn1-c1nonc1N	6	.	.	.	.	.
Cc1ccc(-c2cc(C(=O)NN=Cc3ccco3)n[nH]2)s1	5	.	.	.	.	.
COc1cc(/C=N/NC(=O)c2ccc(=O)[nH]n2)ccc1O	.	-6	99*	-4	-7	-56
COc1ccc(/C=C2\CCCc3c2nc2ccccc2c3C(=O)O)cc1OC	.	0	-22	1	.	7
COc1ccc(C=NNC(=O)c2ccco2)cc1Cn1nc(C)cc1C	7	.	.	.	.	.
CC(=NNC(=O)c1nnn(-c2nonc2N)c1CN(C)c1ccccc1)c1cccnc1	2	.	.	.	.	.
O=C(NN=Cc1ccc2cccnc2c1)c1ccco1	9	.	.	.	.	.
Cc1ccc(O)c(-c2cc(-c3ccccc3F)[nH]n2)c1	-1	-1	61	16	18	-6
Cc1ccc(CSCc2nnc(SCC(=O)N3CCN(c4ccccc4)CC3)n2C)cc1	2	-1	52	13	-1	-7
CSc1nc(-c2ccco2)nn1C(=O)c1ccc(C)cc1	2	6	97*	17	6	6
CCCCn1nnnc1SCC(=O)Nc1ccc(N(C)C)cc1	3	-25	99*	11	-13	9
CC(C)(C)c1ccc(Cc2n[nH]c(=S)[nH]c2=O)cc1	2	78*	28	20	2	3
COc1cc(NC(=S)Nc2ccc(Br)cc2Cl)c(OC)cc1Cl	2	8	.	18	14	6
COc1ccc(C(=O)CCN2CCc3cc(OC)c(OC)cc3C2)cc1	1	0	98*	5	-9	11
OCc1ccc(-c2nn(Cc3ccccc3)c3ccccc23)o1	-9	4	92*	10	-14	.
COC(=O)C1(Cc2ccc(O)c(CC3OC3(C)C)c2)OC(=O)C(O)=C1c1ccc(O)cc1 (stereo not given)	7	-4	98*	-7	-23	-2
CS(=O)(=O)c1nc(-c2ccc(F)cc2)cc(C(F)(F)F)n1	3	?	.	.	-6	25
CCOC(=O)C1=C(C)NC(=O)NC1c1ccc(N(CC)CC)cc1 (stereo not given)	7	-7	98*	3	-11	14
Cn1c(=O)c2c(-c3ccccc3)n(-n3cnnc3)cc2n(C)c1=O	0	-4	96*	3	-15	5
Cc1cccc(C(=O)Oc2ccc(C=NNC(=O)c3cc(O)cc(O)c3)cc2)c1	4	.	.	.	.	.
Cc1cc(C)nc(SCc2nnc(SCC(=O)Nc3ccc(Cl)c(C(F)(F)F)c3)o2)n1	0	0	-4	17	-11	14
Cc1ccc(C)c(C=NNC(=S)NC(C)C)c1	-6	.	.	.	.	.
CC(Cn1nnc2ccccc21)=NOC(=O)c1c(F)cccc1F	3	.	.	.	.	.
Nn1c(SCC(=O)Nc2ccc3c(c2)OCO3)nncc1=O	8	3	98*	1	4	2
COc1cccc(N=Nc2ccc(O)c3ncccc23)c1	.	101*	-18	38	-4	5
O=[N+]([O-])c1cc(C=Nn2cnnc2)ccc1N1CCCC1	21*	.	.	.	.	.
Cc1cc(C(=O)NN=Cc2ccc(C)s2)n[nH]1	7	.	.	.	.	.
COc1cc(C=NNC(=S)NCc2ccco2)cc(OC)c1OC	6	.	.	.	.	.
CCn1cc(C=NO)c(C)n1	4	.	.	.	.	.
COC(=O)c1c(C)[nH]c(C=NNc2ccccc2)c1C	2	.	.	.	.	.
